Active and inactive are the calls of the source. The rule behind the calls is not given here.
Legend:
Pseudomonas aeruginosa [1] = test: Inhibition of RND efflux pump in colistin-resistant Pseudomonas aeruginosa isolate 91433 assessed as potentiation of minocycline-induced antibacterial activity by measuring fold reduction in minocycline MIC at 8 ug/ml after 18 to 24 hrs by microbroth dilution assay
In short: (§1)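 Checkerboard broth microdilution: antibiotic 2-fold diluted along one axis, adjuvant 2-fold diluted along the other. Overnight culture standardized to 0.5 McFarland in saline, diluted 1:50 in MHB, added to wells, 37 °C for 18 h. MIC is the lowest concentration with no growth. FIC = MIC in combination / MIC alone; FICI = sum of the two FICs; FICI ≤0.5 is synergy.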

Pseudomonas aeruginosa [2] = test: Inhibition of RND efflux pump in Pseudomonas aeruginosa isolate P264-104354 assessed as potentiation of minocycline-induced antibacterial activity at 8 ug/ml after 18 to 24 hrs by checker board assay
In short: as §1, with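 “in MHB:” for “broth microdilution:”, “test agent” for “adjuvant”, “wells, incubated” for “wells,”, “FIC index” for “FICI”, “both FICs.” for “the two FICs; FICI ≤0.5 is synergy.”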

Pseudomonas aeruginosa [3] = test: Inhibition of RND efflux pump in colistin-resistant Pseudomonas aeruginosa isolate 101243 assessed as potentiation of minocycline-induced antibacterial activity at 8 ug/ml after 18 to 24 hrs by checker board assay; in short: as §1
Galleria mellonella = test: Toxicity in Galleria mellonella assessed as death at 200 mg/kg up to 96 hrs; assay type: organism-based; conditions: in vivo
Pseudomonas aeruginosa [4] = test: Antibacterial activity against XDR Pseudomonas aeruginosa isolate P262-101856 infected in Galleria mellonella assessed as protection against bacterial infection by measuring larval death at 75 mg/kg up to 24 hrs relative to control; assay type: functional
In short: (§2)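 G. mellonella larvae infected with 1.0 × 10^5/mL CFU of XDR P. aeruginosa 101856. A single-dose injection of agent, alone or with minocycline, given 2 h post-infection. Survival scored up to 24 h. 15 larvae per experiment from different batches, two experiments per dosage (n = 30). Significance 0 vs 24 h at P ≤ 0.05.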

Pseudomonas aeruginosa [5] = test: Inhibition of RND efflux pump in colistin-resistant Pseudomonas aeruginosa isolate 91433 assessed as potentiation of minocycline-induced antibacterial activity at 8 ug/ml after 18 to 24 hrs by checker board assay; in short: as §1
[6] = Hemolytic activity against ovine erythrocytes at 1000 ug/ml after 30 mins relative to control; assay type: ADME, cell-based, Ovis aries, Erythrocyte; conditions: sheep, read-out: Activity
Pseudomonas aeruginosa [7] = test: (§3) Inhibition of RND efflux pump in XDR Pseudomonas aeruginosa isolate P262-101856 infected in Galleria mellonella assessed as potentiation of minocycline-induced antibacterial activity by measuring larval survival rate at 75 mg/kg co-treated with 75 mg/kg minocycline measured after 24 hrs relative to control; assay type: organism-based; in short: as §2
Pseudomonas aeruginosa [8] = test: Inhibition of RND efflux pump in Pseudomonas aeruginosa isolate […] assessed as potentiation of minocycline-induced antibacterial activity by measuring minocycline MIC at 8 ug/ml after 18 to 24 hrs by microbroth dilution assay (reference value: 64 ug/ml); conditions: isolate P262-104354
In short: (§4)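 Absolute minocycline MIC taken from checkerboard broth dilution with a fixed 8 μg/mL adjuvant. Inoculum was a 0.5 McFarland saline suspension diluted 1:50 in MHB, incubated 37 °C for 18 h. MIC is the lowest concentration with no growth.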

[9] = system: Pseudomonas aeruginosa PAO1; test: Inhibition of RND efflux pump in Pseudomonas aeruginosa PAO1 assessed as potentiation of minocycline-induced bactericidal activity at 0.5 times antibacterial MIC up to 24 hrs by serial dilution assay
Pseudomonas aeruginosa [10] = test: Inhibition of RND efflux pump in colistin-resistant Pseudomonas aeruginosa isolate 91433 assessed as potentiation of minocycline-induced antibacterial activity by measuring minocycline MIC at 8 ug/ml after 18 to 24 hrs by microbroth dilution assay (reference value: 32 ug/ml); in short: as §1
[11] = system: Pseudomonas aeruginosa PAO1; test: Inhibition of RND efflux pump in Pseudomonas aeruginosa PAO1 assessed as potentiation of minocycline-induced antibacterial activity by measuring ratio of minocycline MIC after 25 serial passages to minocycline MIC at sub-MIC after 18 to 24 hrs by microbroth dilution assay
Pseudomonas aeruginosa [12] = test: as §3, with “37.5” for “75”; assay type: organism-based; in short: as §2
[13] = system: Pseudomonas aeruginosa PAO1; test: Inhibition of RND efflux pump in Pseudomonas aeruginosa PAO1 assessed as potentiation of minocycline-induced antibacterial activity by measuring fold reduction in minocycline MIC at 8 ug/ml after 18 to 24 hrs by microbroth dilution assay relative to minocycline alone; in short: as §4
[14] = Cytotoxicity against human DU145 cells assessed as reduction in cell viability after 24 hrs by MTS assay; assay type: cell-based, DU-145
[15] = Toxicity in Galleria mellonella assessed as death at 100 mg/kg after 24 hrs relative to control; assay type: organism-based; conditions: in vivo, read-out: Activity
[16] = Cytotoxicity against human JIMT1 cells assessed as reduction in cell viability after 24 hrs by MTS assay; assay type: cell-based, JIMT-1
Pseudomonas aeruginosa [17] = test: Inhibition of RND efflux pump in colistin-resistant Pseudomonas aeruginosa isolate 91433 assessed as potentiation of minocycline-induced antibacterial activity by measuring minocycline MIC at 0.25 times antibacterial MIC after 18 to 24 hrs by microbroth dilution assay (reference value: 32 ug/ml); in short: as §1
Pseudomonas aeruginosa [18] = test: Inhibition of RND efflux pump in Pseudomonas aeruginosa isolate P264-104354 assessed as potentiation of minocycline-induced antibacterial activity at 0.25 times antibacterial MIC after 18 to 24 hrs by checker board assay
In short: as §1, with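 “in MHB:” for “broth microdilution:”, “test agent” for “adjuvant”, “wells, incubated” for “wells,”, “FIC index” for “FICI”, “both FICs.” for “the two FICs; FICI ≤0.5 is synergy.”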

[19] = system: Pseudomonas aeruginosa PAO1; test: Inhibition of RND efflux pump in Pseudomonas aeruginosa PAO1 assessed as potentiation of minocycline-induced bactericidal activity up to 1 time antibacterial MIC after 9 hrs by serial dilution assay
Pseudomonas aeruginosa [20] = test: Inhibition of RND efflux pump in Pseudomonas aeruginosa isolate […] assessed as potentiation of minocycline-induced antibacterial activity by measuring minocycline MIC at 0.25 times antibacterial MIC after 18 to 24 hrs by microbroth dilution assay (reference value: 64 ug/ml); conditions: isolate P262-104354; in short: as §1
Pseudomonas aeruginosa [21] = test: Inhibition of RND efflux pump in colistin-resistant Pseudomonas aeruginosa isolate 91433 assessed as potentiation of minocycline-induced antibacterial activity at 0.25 times antibacterial MIC after 18 to 24 hrs by checker board assay; in short: as §1
Pseudomonas aeruginosa [22] = test: Inhibition of RND efflux pump in colistin-resistant Pseudomonas aeruginosa isolate 91433 assessed as potentiation of minocycline-induced antibacterial activity by measuring fold reduction in minocycline MIC at 0.25 times antibacterial MIC after 18 to 24 hrs by microbroth dilution assay; in short: as §1

Row | SMILES | fold change (FC) (Pseudomonas aeruginosa [1]) | fractional inhibitory concentration index (FICI) (Pseudomonas aeruginosa [2]) | fractional inhibitory concentration index (FICI) (Pseudomonas aeruginosa [3]) | Activity (Galleria mellonella) | Activity (Pseudomonas aeruginosa [4]) [%] | fractional inhibitory concentration index (FICI) (Pseudomonas aeruginosa [5]) | hemolysis at 0.5 h, 1000 ug/ml [6] [%] | Survival (Pseudomonas aeruginosa [7]) [%] | MIC (Pseudomonas aeruginosa [8]) [µg/mL] | inhibition [9] | MIC (Pseudomonas aeruginosa [10]) [µg/mL] | Ratio [11] | fold change (FC) [13] | also measured
1 | Cl.Cl.Cl.Cl.Cl.Cl.NC[C@H]1O[C@H](O[C@H]2[C@H](OCCCCCCCCCCCCN3CC[C@@H](c4ccc(F)cc4)[C@H](COc4ccc5c(c4)OCO5)C3)[C@@H](O[C@H]3O[C@H](CO)[C@@H](O)[C@H](N)[C@H]3O)[C@H](N)C[C@@H]2N)[C@H](N)C[C@@H]1O | 8 to 256 | 0.06 | 0.38 | Non-Toxic | 100 | 0.19 | ≤ 5 | 56 | < 0.5 | Active | 0.25 | 2 | – | –
2 | Cl.Cl.Cl.Cl.Cl.Cl.Cl.NC[C@H]1O[C@H](O[C@H]2[C@H](OCCCCCCCCCCCCN3CCN(Cc4cccc5ccccc45)CC3)[C@@H](O[C@H]3O[C@H](CO)[C@@H](O)[C@H](N)[C@H]3O)[C@H](N)C[C@@H]2N)[C@H](N)C[C@@H]1O | 8 to 256 | 0.03 | 0.28 | Non-Toxic | 100 | 0.13 | ≤ 5 | 77 | < 0.5 | Active | 0.25 | – | 16 | Survival (Pseudomonas aeruginosa [12]): 10%
3 | NC[C@H]1C[C@H](C(=O)N[C@H](CCc2ccccc2)C(=O)Nc2ccc3ccccc3c2)N(CCCCCCCCCCCCO[C@@H]2[C@@H](O[C@H]3O[C@H](CO)[C@@H](O)[C@H](N)[C@H]3O)[C@H](N)C[C@H](N)[C@H]2O[C@H]2O[C@H](CN)[C@@H](O)C[C@H]2N)C1 | – | – | 0.19 | – | – | – | – | – | – | – | – | 2 | 64 | CC50 at 24 h [14]: > 30 µM; mortality at 24 h [15]: 100%; CC50 at 24 h [16]: > 30 µM; MIC (Pseudomonas aeruginosa [17]): 0.25 µg/mL; fractional inhibitory concentration index (FICI) (Pseudomonas aeruginosa [18]): 0.25; inhibition [19]: Active; MIC (Pseudomonas aeruginosa [20]): < 0.5 µg/mL; fractional inhibitory concentration index (FICI) (Pseudomonas aeruginosa [21]): 0.16; fold change (FC) (Pseudomonas aeruginosa [22]): 8 to 256
